Results gathered from unrelated publications.
Compare with care: the assays were run in different laboratories.
Target: Ephrin type-A receptor 7 (EPHA7, Homo sapiens, UniProt Q15375)

SMILES | assay | setting | quantity | result
CO[C@@H](C)c1c(Nc2ccc([C@H](N(C)C(=O)C3CCS(=O)(=O)CC3)C(F)(F)F)cc2)cnc2cc(Cl)nn12 | cell-free assay, competition with immobilised ligand | 1 µM | remaining binding | 84%
Cc1cnc(NC2CCOCC2)nc1-n1cnc(C(=O)NC(CN)c2cc(F)cc(Cl)c2)c1 (centres unmarked) | enzyme activity, inhibitor, radiometric | 1 µM | remaining activity | 88%
CCN(CC)CCNC(=O)c1c(C)[nH]c(/C=C2\C(=O)Nc3ccc(F)cc32)c1C | enzyme activity, inhibitor | 10 µM | inhibition | 78%
COc1cc(Cl)c(C(=O)N[C@@H](CN[C@H]2CC[C@@H](N)CC2)Cc2ccc(C#N)cc2)cc1-c1ccc(CN[C@H](C)c2ccc(C)cc2)o1 | enzyme activity, inhibitor | 1 µM | remaining activity | 105%
O=C(Nc1cnn(-c2csc(C(=O)NC3COC3)c2)c1)Nc1c(F)cccc1Cl | enzyme activity, inhibitor | 5 µM | remaining activity | 91.2%
CC(C)(C)c1nc2c(s1)c1nc(N)ncc1c1ccc(NS(=O)(=O)c3c(F)cccc3F)c(F)c12 | enzyme activity, inhibitor, radiometric | 1 µM | remaining activity | 96%
O=C1Nc2ccc(Cl)cc2C1=Cc1cc(Cl)c(O)c(Cl)c1 | cell-free assay | 0.5 µM | remaining signal | 97.5%
Cn1nc(C(=O)NCc2ccc(C(=O)O)cc2)cc1-c1ccc2[nH]ccc2c1 | cell-free assay, competition with immobilised ligand | 0.1 µM | remaining binding | 82%
N#CCCc1ccc2c(c1)-c1[nH]c3ccc([N+](=O)[O-])cc3c1CC(=O)N2 | cell-free assay | 0.5 µM | remaining signal | 95.3%
CC/C(=N\NC(=O)NCc1cccc(O)c1)c1ccc(O)c(C)c1O | enzyme activity, inhibitor | 0.1 µM | inhibition | -0.5%
CNC(=O)c1cc2c(Oc3ccc(NC(=O)C4(C(=O)Nc5ccc(F)cc5)CC4)cc3)ccnc2cc1OC | enzyme activity, inhibitor, radiometric | 1 µM | inhibition | 96%
CNC(=O)c1cc(Oc2ccc(NC(=O)Nc3ccc(Cl)c(C(F)(F)F)c3)cc2)ccn1 | enzyme activity, inhibitor | 10 µM | inhibition | 90%
CC(=O)c1c(NS(C)(=O)=O)c2cc(-c3ccc(Cl)cc3)c(-c3ccc(Cl)cc3Cl)nc2n(C)c1=O | cell-free assay, competition with immobilised ligand | 1 µM | remaining binding | 100%
CCCCNc1ncc2c(-c3ccc(F)cc3)nn(C[C@H]3CC[C@H](N)CC3)c2n1 | target engagement in cells, inhibitor, chemoproteomics | 20 mM | inhibition | 43.9%
O=C(NS(=O)(=O)c1ccc(NCC2CCOCC2)c([N+](=O)[O-])c1)c1ccc(N2CCN(Cc3ccc(C(F)(F)F)cc3-c3ccc(Cl)cc3)CC2)cc1Oc1cnc2[nH]ccc2c1 | cell-free assay, competition with immobilised ligand | 1 µM | remaining binding | 88%
Cc1ccc(Nc2nccc(N(C)c3ccc4c(C)n(C)nc4c3)n2)cc1S(N)(=O)=O | enzyme activity, inhibitor | 0.3 µM | inhibition | 1%
C[C@@H](c1cccc(C#N)c1)n1cc(Cl)cc(C(N)=O)c1=N | cell-free assay, competition with immobilised ligand | 1 µM | remaining binding | 100%
CCCOc1ccc(OC)c(F)c1C(=O)c1ccc(C(=O)N[C@@H]2CNC[C@H]2NC(=O)c2ccc3[nH]ncc3c2)cc1 | enzyme activity, inhibitor | 10 µM | remaining activity | 29%
COc1ccc2c(c1)O[C@@H](c1ccc(OC)c(OC)c1)C[C@H]2NC(=O)C1(c2ccc3c(c2)OC(F)(F)O3)CC1 | cell-free assay, competition with immobilised ligand | 1 µM | remaining binding | 86%
Cc1ccc(NC(=O)c2ccc(C)c(C(F)(F)F)c2)cc1C#Cc1nn(C2CCC(O)CC2)c2ncnc(N)c12 (centres unmarked) | cell-free assay | 10 µM | remaining signal | 0%
